Assays:
[1] = organism: Rattus norvegicus; test: Tested for inhibition of ferrous salt/ascorbate induced lipidic peroxidation of membrane lipid of rat hepatocytes; assay type: functional; details: Hepatocyte
Method in brief: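 Rat liver microsomes (male Wistar, 200-250 g) were prepared by differential centrifugation and used at 2 mg prot/mL. Incubation was at 37°C, pH 7.4, Tris-HCl/KCl, with 100 μM ascorbate and compounds in DMSO (≤5%). TBARS were read at 543 nm against an MDA standard, using the 30-min plateau. IC50 came from % inhibition vs control by non-linear regression.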

[2] = organism: Rattus norvegicus; test: Vasodilating activity in rat aorta strip in absence of 1H-[1,2,4]oxadiazolo[4,3-a]quinoxalin-1-one (ODQ); assay type: functional, organism-based
Method in brief: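 Rat aortic strips were precontracted with 1 μM L-phenylephrine and relaxation was measured. The method follows an earlier published procedure with minor changes.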

[3] = organism: Rattus norvegicus; test: Vasodilating activity in rat aorta strip in presence of 1H-[1,2,4]oxadiazolo[4,3-a]quinoxalin-1-one (ODQ); assay type: functional, organism-based
Method in brief: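 Rat aortic strips were precontracted with 1 μM L-phenylephrine. ODQ 1 μM was added to the bath at least 5 min before contraction, in a separate series of experiments, and relaxation was then measured.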

| Structure (SMILES) | IC50 [1] [nM] | EC50 [2] [nM] | EC50 [3] [nM] |
| --- | --- | --- | --- |
| Cc1ccc(O)cc1 [p-CRESOL] | 290000 |  |  |
| Cc1c(C)c2c(c(C)c1O)CCC(C)(C)O2 [APC-100] | 170 |  |  |
| Cc1c(C)c2c(c(C)c1O)CCC(C)(COc1no[n+]([O-])c1S(=O)(=O)c1ccccc1)O2 (stereo unspecified) | 490 | 40 | 670 |
| O=S(=O)(c1ccccc1)c1c(OCCCc2ccc(O)cc2)no[n+]1[O-] | 47000 | 10 | 360 |
| Cc1cc(C(C)(C)C)c(O)c(C(C)(C)C)c1 [BUTYLATED HYDROXYTOLUENE] | 1700 |  |  |
| CC(C)(C)c1cc(CCCOc2no[n+]([O-])c2S(=O)(=O)c2ccccc2)cc(C(C)(C)C)c1O | 2000 | 110 | 4800 |
| CCOc1no[n+]([O-])c1S(=O)(=O)c1ccccc1 | 110000 | 10 | 1200 |
| Cc1c(C)c2c(c(C)c1O)CCC(C)(COCCCO[N+](=O)[O-])O2 (stereo unspecified) | 150 | 1200 |  |
| CC(C)(C)c1cc(CCCO[N+](=O)[O-])cc(C(C)(C)C)c1O | 2000 | 40000 |  |
| O=[N+]([O-])OCCCc1ccc(O)cc1 | 143000 | 1000 |  |
